Activity calls are given as the source filed them. The calls are words filed in the database; no cut-off is given here.
Columns and labels:
Rattus norvegicus [1] = test: In Vivo effect on concentration of HVA in rat striatum at dose of 10 umol/kg administered intraperitoneally; type: functional
Summary of the method: (§1)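 Female Wistar-derived rats (180–220 g) were given drug ip in saline and killed by cervical dislocation 1 h later. Striata were frozen and homogenized in 0.1 M perchloric acid, then centrifuged (3000g, 7 °C, 15 min). DOPAC and HVA were purified on Sephadex G10, separated by RP18 HPLC with electrochemical detection, and expressed as % of control.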

Rattus norvegicus [2] = test: In Vivo effect of agonist on the induction of stereotypy (continuous sniffing behavior in rat) at 10 umol/kg
Rattus norvegicus [3] = test: In Vivo effect on concentration of DOPAC in rat striatum at dose of 10 umol/kg administered intraperitoneally; type: functional; summary of the method: as §1
[4] = Ionization constant in presence of nitrogen; type: physicochemical; details: read-out: pKa1
Summary of the method: (§2)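 pKa was determined by the Albert and Serjeant method, as the mean of three to four determinations.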

[5] = Partition coefficient in octanol-buffer at a pH 7.4; type: physicochemical
Summary of the method: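 Distribution between 1-octanol and Na⁺/K⁺-phosphate buffer at pH 7.4, each phase presaturated with the other. Tubes were shaken closed and phases separated by centrifugation. Concentrations were measured by HPLC (C18) with electrochemical detection.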

[6] = Ionization constant in presence of hydroxyl; type: physicochemical; details: read-out: pKa2; summary of the method: as §2
D(2) dopamine receptor = D(2) dopamine receptor (Rattus norvegicus, UniProt P61169); test: Potency to displace the specific in vitro binding of [3H]DP-5,6-ADTN to rat striatal membrane; design: species or system Striatum
Sequence of D(2) dopamine receptor (P61169 whole entry): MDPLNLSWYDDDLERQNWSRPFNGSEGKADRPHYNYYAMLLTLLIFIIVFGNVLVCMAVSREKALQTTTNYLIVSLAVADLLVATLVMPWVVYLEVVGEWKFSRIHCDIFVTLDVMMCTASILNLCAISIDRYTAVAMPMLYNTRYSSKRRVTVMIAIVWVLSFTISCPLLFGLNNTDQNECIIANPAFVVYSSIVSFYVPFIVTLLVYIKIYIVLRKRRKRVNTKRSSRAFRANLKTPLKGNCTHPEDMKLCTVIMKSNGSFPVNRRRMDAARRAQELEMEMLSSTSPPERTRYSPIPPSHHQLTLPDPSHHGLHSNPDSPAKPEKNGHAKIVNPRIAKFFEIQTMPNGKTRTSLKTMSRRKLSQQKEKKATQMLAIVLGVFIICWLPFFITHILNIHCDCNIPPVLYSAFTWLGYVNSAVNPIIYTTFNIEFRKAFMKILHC
Summary of the method: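 Homogenized, washed rat striatal membranes were incubated with [³H]-DP-5,6-ADTN. Nonspecific binding was defined with 10⁻⁶ M (+)-butaclamol. Competitor was tested over 10⁻¹¹–10⁻⁴ M, in triplicate.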

Rattus norvegicus [7] = test: In Vivo effect on concentration of HVA in rat striatum at dose of 0.4 umol/kg administered intraperitoneally; type: functional
Rattus norvegicus [8] = test: In Vivo effect on concentration of DOPAC in rat striatum at dose of 0.4 umol/kg administered intraperitoneally; type: functional
Rattus norvegicus [9] = test: In Vivo effect of agonist on the induction of stereotypy (continuous sniffing behavior in rat) ED50
Rattus norvegicus [10] = test: In Vivo effect on concentration of DOPAC in rat striatum at 1 umol/kg; type: functional
Rattus norvegicus [11] = test: In Vivo effect on concentration of HVA in rat striatum at 1 umol/kg; type: functional
Rattus norvegicus [12] = test: In Vivo effect of agonist on the induction of stereotypy (continuous sniffing behavior in rat) at 0.4 umol/kg; type: functional
[13] = molecular target: Dopamine D2 receptor (Bos taurus); test: Potency to displace the specific in vitro binding of [3H]N-0437 to calf striatal membrane
Rattus norvegicus [14] = test: In Vivo effect of agonist on the induction of stereotypy (continuous sniffing behavior in rat) at 10 umol/kg; Inactive; type: functional, organism-based
Rattus norvegicus [15] = test: In vivo effect on concentration of DOPAC in rat striatum at dose of 10 umol/kg administered intraperitoneally; type: functional; summary of the method: as §1

Row | Structure (SMILES) | Control (Rattus norvegicus [1]) [%] | pKa [4] | logD [5] | pKa [6] | IC50 (D(2) dopamine receptor) [nM] | further results
1 | CN1CCc2cccc3c2[C@H]1Cc1ccc(O)c(O)c1-3 [APOMORPHINE] | 40 |  |  |  |  | ED50 (Rattus norvegicus [2]): 2.3 µmol/kg; Control (Rattus norvegicus [3]): 48%
2 | CCCN(CCC)C1COc2ccc(O)cc2C1 (stereo not given) |  | 8.1 | 2.39 | 9.6 |  | 
3 | CCCN1CCO[C@@H]2c3cc(O)ccc3CC[C@H]21 [NAXAGOLIDE] |  | 7.5 | 2.09 | 10.9 | 3 | Control (Rattus norvegicus [7]): 44%; Control (Rattus norvegicus [8]): 67%; ED50 (Rattus norvegicus [9]): 0.5 µmol/kg
4 | CCCN(CCC)C1CCc2ccc(O)cc2C1 (stereo not given) |  | 9.4 | 1.45 | 10.7 |  | Control (Rattus norvegicus [10]): 72%; Control (Rattus norvegicus [11]): 56%
5 | CCCN1CCO[C@@H]2c3cccc(O)c3CC[C@H]21 |  | 7.4 | 2.22 | 10.5 | 75 | ED50 (Rattus norvegicus [12]): 7.5 mg/kg; Control (Rattus norvegicus [7]): 86%; IC50 [13]: 24 nM; Control (Rattus norvegicus [8]): 101%
6 | CCCN1CCO[C@@H]2c3cccc(O)c3OC[C@H]21 | 110 | 5.8 | 1.93 | 10.2 | 2920 | IC50 [13]: 8900 nM; ED50 (Rattus norvegicus [14]): inactive; Control (Rattus norvegicus [3]): 108%
7 | CCCN(CCC)C1COc2c(O)cccc2C1 (stereo not given) |  | 8.2 | 2.44 | 9.9 | 4 | 
8 | CCCN(CCC)C1CCc2c(O)cccc2C1 (stereo not given) [5-OH-DPAT] |  | 9.4 | 1.53 | 10.9 |  | Control (Rattus norvegicus [10]): 73%; Control (Rattus norvegicus [11]): 60%
9 | CCCN1CCO[C@@H]2c3cc(O)ccc3OC[C@H]21 | 100 | 6.1 | 1.97 | 10.3 | 3070 | Control (Rattus norvegicus [15]): 100%; ED50 (Rattus norvegicus [14]): inactive
